Measurements published in ChEMBL document CHEMBL3232885, “Synthesis, characterization and pharmacological screening of some novel 5-imidazopyrazole incorporated polyhydroquinoline derivatives” (Eur J Med Chem, 2014).
Converted amounts (≈) assume the structure as drawn.

Tests used:
Aspergillus fumigatus = test: Antifungal activity against Aspergillus fumigatus MTCC 3008 assessed as growth inhibition after 24 to 48 hrs by broth microdilution method; type: functional
How it was run: (§1)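 Fungal nutrition used Sabouraud Dextrose broth with inoculum at 10⁸ CFU mL⁻¹ by turbidity. Serial compound dilutions were made in 2% DMSO in water. Growth was noted on subculture after 24 and 48 h. MIC was taken as the highest dilution preventing visible turbidity after spot subculture.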

Candida albicans = test: Antifungal activity against Candida albicans MTCC 227 assessed as growth inhibition after 24 to 48 hrs by broth microdilution method; type: functional; how it was run: as §1
Salmonella typhi = test: Antibacterial activity against Salmonella typhi MTCC 98 assessed as growth inhibition after 24 to 48 hrs by broth microdilution method; type: functional, Salmonella enterica subsp. enterica serovar Typhi; details: Salmonella enterica
Streptococcus pneumoniae = test: Antibacterial activity against Streptococcus pneumoniae MTCC 1936 assessed as growth inhibition after 24 to 48 hrs by broth microdilution method; type: functional
How it was run: (§2)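 Bacteria were grown in Mueller-Hinton broth with inoculum adjusted to 10⁸ CFU mL⁻¹ by turbidity. Compounds were serially diluted in 2% aqueous DMSO and incubated at 37 °C overnight. Growth was checked by subculture at 24 and 48 h. MIC was taken as the highest dilution with no turbidity after spot subculture.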

Escherichia coli = test: Antibacterial activity against Escherichia coli MTCC 443 assessed as growth inhibition after 24 to 48 hrs by broth microdilution method; type: functional; how it was run: as §2
Vibrio cholerae = test: Antibacterial activity against Vibrio cholerae MTCC 3906 assessed as growth inhibition after 24 to 48 hrs by broth microdilution method; type: functional
Bacillus subtilis = test: Antibacterial activity against Bacillus subtilis MTCC 441 assessed as growth inhibition after 24 to 48 hrs by broth microdilution method; type: functional; how it was run: as §2
Clostridium tetani = test: Antibacterial activity against Clostridium tetani MTCC 449 assessed as growth inhibition after 24 to 48 hrs by broth microdilution method; type: functional
[1] = tested on: Mycobacterium tuberculosis; test: Antitubercular activity against Mycobacterium tuberculosis H37Rv assessed as inhibition of colony formation at 100 ug/mL after 2 to 4 weeks by Lowensteine-Jensen method relative to control; type: functional
[2] = tested on: Mycobacterium tuberculosis; test: Antitubercular activity against Mycobacterium tuberculosis H37Rv assessed as inhibition of colony formation at 250 ug/mL after 2 to 4 weeks by Lowensteine-Jensen method relative to control; type: functional
Plasmodium falciparum = test: Antimalarial activity against chloroquine/quinine sensitive Plasmodium falciparum assessed as parasite growth inhibition after 48 hrs; type: functional, organism-based

| Compound | MIC (Aspergillus fumigatus) [mg/L] | MIC (Candida albicans) [mg/L] | MIC (Salmonella typhi) [mg/L] | MIC (Streptococcus pneumoniae) [mg/L] | MIC (Escherichia coli) [mg/L] | MIC (Vibrio cholerae) [mg/L] | MIC (Bacillus subtilis) [mg/L] | MIC (Clostridium tetani) [mg/L] | inhibition at 100 µg/mL [1] [%] | inhibition at 250 µg/mL [2] [%] | IC50 (Plasmodium falciparum) [mg/L] |
| --- | --- | --- | --- | --- | --- | --- | --- | --- | --- | --- | --- |
| NYSTATIN | 500 | 100 | – | – | – | – | – | – | – | – | – |
| O=C(N[C@H](CO)[C@H](O)c1ccc([N+](=O)[O-])cc1)C(Cl)Cl [CHLORAMPHENICOL] | – | – | 50 (≈ 155 µM) | 100 (≈ 309 µM) | 10 (≈ 30.9 µM) | 50 (≈ 155 µM) | 50 (≈ 155 µM) | 25 (≈ 77.4 µM) | – | – | – |
| COC1=CC(=O)C[C@@H](C)[C@]12Oc1c(Cl)c(OC)cc(OC)c1C2=O [GRISEOFULVIN] | 100 (≈ 283 µM) | 100 (≈ 283 µM) | – | – | – | – | – | – | – | – | – |
| CO[C@H]1/C=C/O[C@@]2(C)Oc3c(C)c(O)c4c(O)c(c(/C=N/N5CCN(C)CC5)c(O)c4c3C2=O)NC(=O)/C(C)=C\C=C\[C@H](C)[C@H](O)[C@@H](C)[C@@H](O)[C@@H](C)[C@H](OC(C)=O)[C@@H]1C [RIFAMPIN] | – | – | – | – | – | – | – | – | 98 | 98 | – |
| Cc1nn(-c2ccccc2)c(-n2ccnc2)c1C1C(C#N)=C(N)N(c2ccc(Cl)cc2)C2=C1C(=O)CC(C)(C)C2 (stereo not given) | 500 (≈ 909 µM) | > 1000 | 500 (≈ 909 µM) | 125 (≈ 227 µM) | 500 (≈ 909 µM) | 250 (≈ 454 µM) | 200 (≈ 364 µM) | 125 (≈ 227 µM) | 76 | 84 | 0.073 (≈ 0.133 µM) |
| C=C[C@H]1CN2CC[C@H]1C[C@H]2[C@H](O)c1ccnc2ccc(OC)cc12 [QUININE] | – | – | – | – | – | – | – | – | – | – | 0.268 (≈ 0.826 µM) |
| CCOC(=O)C1=C(N)N(c2ccc(C)cc2)C2=C(C(=O)CC(C)(C)C2)C1c1c(C)nn(-c2ccccc2)c1-n1ccnc1 (stereo not given) | > 1000 | 1000 (≈ 1730 µM) | 100 (≈ 173 µM) | 100 (≈ 173 µM) | 125 (≈ 217 µM) | 100 (≈ 173 µM) | 250 (≈ 434 µM) | 250 (≈ 434 µM) | 6 | 12 | 1.79 (≈ 3.1 µM) |
| Cc1ccc(N2C(N)=C(C#N)C(c3c(C)nn(-c4ccccc4)c3-n3ccnc3)C3=C2CC(C)(C)CC3=O)cc1 (stereo not given) | 1000 (≈ 1890 µM) | 1000 (≈ 1890 µM) | 62.5 (≈ 118 µM) | 125 (≈ 236 µM) | 200 (≈ 378 µM) | 250 (≈ 472 µM) | 100 (≈ 189 µM) | 100 (≈ 189 µM) | 80 | 90 | 1.07 (≈ 2.03 µM) |
| Cc1nn(-c2ccccc2)c(-n2ccnc2)c1C1C(C#N)=C(N)N(c2ccccc2)C2=C1C(=O)CC(C)(C)C2 (stereo not given) | 500 (≈ 970 µM) | 1000 (≈ 1940 µM) | 125 (≈ 242 µM) | 500 (≈ 970 µM) | 100 (≈ 194 µM) | 100 (≈ 194 µM) | 250 (≈ 485 µM) | 500 (≈ 970 µM) | 28 | 33 | 1.08 (≈ 2.1 µM) |
| Cc1nn(-c2ccccc2)c(-n2ccnc2)c1C1C(C(N)=O)=C(N)N(c2ccc(O)cc2)C2=C1C(=O)CC(C)(C)C2 (stereo not given) | 1000 (≈ 1820 µM) | 500 (≈ 910 µM) | 125 (≈ 227 µM) | 250 (≈ 455 µM) | 250 (≈ 455 µM) | 250 (≈ 455 µM) | 200 (≈ 364 µM) | 250 (≈ 455 µM) | 61 | 70 | 0.057 (≈ 0.104 µM) |
| Cc1nn(-c2ccccc2)c(-n2ccnc2)c1C1C(C#N)=C(N)N(c2ccc(O)cc2)C2=C1C(=O)CC(C)(C)C2 (stereo not given) | 1000 (≈ 1880 µM) | 500 (≈ 941 µM) | 250 (≈ 470 µM) | 200 (≈ 376 µM) | 200 (≈ 376 µM) | 250 (≈ 470 µM) | 250 (≈ 470 µM) | 500 (≈ 941 µM) | 94 | 94 | 1.23 (≈ 2.31 µM) |
| Cc1nn(-c2ccccc2)c(-n2ccnc2)c1C1C(C(N)=O)=C(N)N(c2cccc(O)c2)C2=C1C(=O)CC(C)(C)C2 (stereo not given) | 500 (≈ 910 µM) | 500 (≈ 910 µM) | 200 (≈ 364 µM) | 125 (≈ 227 µM) | 125 (≈ 227 µM) | 200 (≈ 364 µM) | 200 (≈ 364 µM) | 200 (≈ 364 µM) | 75 | 84 | 0.57 (≈ 1.04 µM) |
| Cc1nn(-c2ccccc2)c(-n2ccnc2)c1C1C(C#N)=C(N)N(c2cccc(O)c2)C2=C1C(=O)CC(C)(C)C2 (stereo not given) | 500 (≈ 941 µM) | 1000 (≈ 1880 µM) | 250 (≈ 470 µM) | 200 (≈ 376 µM) | 200 (≈ 376 µM) | 62.5 (≈ 118 µM) | 500 (≈ 941 µM) | 200 (≈ 376 µM) | 34 | 38 | 0.034 (≈ 0.064 µM) |
| CCn1cc(C(=O)O)c(=O)c2cc(F)c(N3CCNCC3)cc21 [NORFLOXACIN] | – | – | 50 (≈ 157 µM) | 250 (≈ 783 µM) | 50 (≈ 157 µM) | 50 (≈ 157 µM) | 25 (≈ 78.3 µM) | 25 (≈ 78.3 µM) | – | – | – |
| Cc1ccc(N2C(N)=C(C(N)=O)C(c3c(C)nn(-c4ccccc4)c3-n3ccnc3)C3=C2CC(C)(C)CC3=O)cc1 (stereo not given) | 250 (≈ 456 µM) | > 1000 | 200 (≈ 365 µM) | 250 (≈ 456 µM) | 200 (≈ 365 µM) | 250 (≈ 456 µM) | 250 (≈ 456 µM) | 200 (≈ 365 µM) | 30 | 35 | 1.02 (≈ 1.87 µM) |
| Cc1nn(-c2ccccc2)c(-n2ccnc2)c1C1C(C(N)=O)=C(N)N(c2ccccc2)C2=C1C(=O)CC(C)(C)C2 (stereo not given) | 1000 (≈ 1870 µM) | 250 (≈ 468 µM) | 250 (≈ 468 µM) | 200 (≈ 375 µM) | 200 (≈ 375 µM) | 250 (≈ 468 µM) | 125 (≈ 234 µM) | 125 (≈ 234 µM) | 4 | 7 | 0.62 (≈ 1.16 µM) |
| CCOC(=O)C1=C(N)N(c2ccc(O)cc2)C2=C(C(=O)CC(C)(C)C2)C1c1c(C)nn(-c2ccccc2)c1-n1ccnc1 (stereo not given) | > 1000 | 500 (≈ 864 µM) | 200 (≈ 346 µM) | 250 (≈ 432 µM) | 200 (≈ 346 µM) | 200 (≈ 346 µM) | 62.5 (≈ 108 µM) | 200 (≈ 346 µM) | 12 | 20 | 0.096 (≈ 0.166 µM) |
| CCOC(=O)C1=C(N)N(c2cccc(O)c2)C2=C(C(=O)CC(C)(C)C2)C1c1c(C)nn(-c2ccccc2)c1-n1ccnc1 (stereo not given) | 1000 (≈ 1730 µM) | 250 (≈ 432 µM) | 200 (≈ 346 µM) | 200 (≈ 346 µM) | 200 (≈ 346 µM) | 125 (≈ 216 µM) | 500 (≈ 864 µM) | 250 (≈ 432 µM) | 9 | 12 | 0.072 (≈ 0.124 µM) |
| CC1(C)S[C@@H]2[C@H](NC(=O)[C@H](N)c3ccccc3)C(=O)N2[C@H]1C(=O)O [AMPICILLIN] | – | – | 10 (≈ 28.6 µM) | 100 (≈ 286 µM) | 10 (≈ 28.6 µM) | 50 (≈ 143 µM) | 100 (≈ 286 µM) | 100 (≈ 286 µM) | – | – | – |
| O=C(O)c1cn(C2CC2)c2cc(N3CCNCC3)c(F)cc2c1=O [CIPROFLOXACIN] | – | – | 10 (≈ 30.2 µM) | – | – | 50 (≈ 151 µM) | 100 (≈ 302 µM) | – | – | – | – |
